Measured values as given in the array DNA melting data of Ke et al. (doi:10.1101/2024.01.08.574731).

What was measured:
[1] = folding enthalpy; higher = less favourable; fluorescence melt of hairpins on a sequencing array, two-state fit; details: sodium 0.088 M
In short: (§1)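 Melting temperature and folding enthalpy were derived from bootstrapped two-state fits. The fitted temperatures were raised by 9.35 °C to agree with UV melts, and four replicates were combined by inverse variance. The underlying data were Cy3 fluorescence images of library hairpins, with annealed Cy3 and quencher oligos, on a sequenced MiSeq flow cell in 50 mM Na-HEPES pH 8.0, 25 mM NaCl, taken in 2.5 °C steps up to 60 °C, normalised to pre-quench Cy3 and to control constructs.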

[2] = melting temperature; fluorescence melt of hairpins on a sequencing array, two-state fit, raised by 9.35 °C to match UV melts; details: sodium 0.088 M
In short: as §1

Sequence	folding enthalpy [1]	Tm [2]
GATCCCTTTGGGGATC ((((((....))))))	-46 kcal/mol	62.8 °C
GATCCCTTTTGGGATC ((((((....))))))	-38.3 kcal/mol	60.1 °C
GATCCGAAACGGATC ((((((...))))))	-35.4 kcal/mol	57 °C
GATCCGAAATCGGATC ((((((....))))))	-35.4 kcal/mol	54.9 °C
GATCCGAAGCCGGATC ((((((....))))))	-39.6 kcal/mol	55.4 °C
GATCCGACACGGATC ((((((...))))))	-35.6 kcal/mol	59.1 °C
GATCCGACCCGGATC ((((((...))))))	-39.9 kcal/mol	56.6 °C
GATCCGACTGCGGATC ((((((....))))))	-48.8 kcal/mol	56.1 °C
GATCCGACTTCGGATC ((((((....))))))	-39.6 kcal/mol	57.4 °C
GATCCGAGCCGGATC ((((((...))))))	-44.5 kcal/mol	56.3 °C
GATCCGAGGCCGGATC ((((((....))))))	-45.5 kcal/mol	56.4 °C
GATCCGAGGCGGATC ((((((...))))))	-43.4 kcal/mol	56.8 °C
GATCCGAGTCCGGATC ((((((....))))))	-40.2 kcal/mol	56 °C
GATCCGATAACGGATC ((((((....))))))	-33.1 kcal/mol	59.1 °C
GATCCGATCTCGGATC ((((((....))))))	-40.9 kcal/mol	62.2 °C
GATCCGATGGCGGATC ((((((....))))))	-42.8 kcal/mol	56.6 °C
GATCCGATTCCGGATC ((((((....))))))	-43.5 kcal/mol	57.1 °C
GATCCGATTGCGGATC ((((((....))))))	-38.4 kcal/mol	56.1 °C
GATCCGCAACGGATC ((((((...))))))	-33 kcal/mol	55.8 °C
GATCCGCAAGCGGATC ((((((....))))))	-39 kcal/mol	68 °C
GATCCGCAATCGGATC ((((((....))))))	-35.1 kcal/mol	56 °C
GATCCGCCACCGGATC ((((((....))))))	-34.3 kcal/mol	56.4 °C
GATCCGCCCACGGATC ((((((....))))))	-43.6 kcal/mol	59.5 °C
GATCCGCCCCGGATC ((((((...))))))	-36.8 kcal/mol	58.4 °C

Sequence	folding enthalpy [1]	Tm [2]
GATCCGCCCGCGGATC ((((((....))))))	-38.3 kcal/mol	68.7 °C
GATCCGCCGGCGGATC ((((((....))))))	-45.4 kcal/mol	68.9 °C
GATCCGCGAACGGATC ((((((....))))))	-42.3 kcal/mol	58.9 °C
GATCCGCGACCGGATC ((((((....))))))	-38.4 kcal/mol	54.8 °C
GATCCGCGATCGGATC ((((((....))))))	-28.8 kcal/mol	57.4 °C
GATCCGCGGTCGGATC ((((((....))))))	-42.7 kcal/mol	57.2 °C
GATCCGCGTCCGGATC ((((((....))))))	-41.8 kcal/mol	57.6 °C
GATCCGCTATCGGATC ((((((....))))))	-40.2 kcal/mol	57.2 °C
GATCCGCTCACGGATC ((((((....))))))	-41.3 kcal/mol	63.3 °C
GATCCGCTCTCGGATC ((((((....))))))	-33.8 kcal/mol	60 °C
GATCCGCTTCCGGATC ((((((....))))))	-38.2 kcal/mol	57.6 °C
GATCCGCTTTCGGATC ((((((....))))))	-40.4 kcal/mol	57.8 °C
GATCCGGCACGGATC ((((((...))))))	-36 kcal/mol	69.2 °C
GATCCGGCCCCGGATC ((((((....))))))	-47.8 kcal/mol	61.1 °C
GATCCGGCCGCGGATC ((((((....))))))	-41.5 kcal/mol	58 °C
GATCCGGCGACGGATC ((((((....))))))	-33.4 kcal/mol	67.4 °C
GATCCGGGCTCGGATC ((((((....))))))	-44.6 kcal/mol	59.3 °C
GATCCGGGGCCGGATC ((((((....))))))	-41.4 kcal/mol	61 °C
GATCCGGGGGCGGATC ((((((....))))))	-38.3 kcal/mol	60.1 °C
GATCCGGGTCGGATC ((((((...))))))	-29.6 kcal/mol	58.6 °C
GATCCGGTCCCGGATC ((((((....))))))	-35.4 kcal/mol	65.3 °C
GATCCGGTGACGGATC ((((((....))))))	-38.9 kcal/mol	67.3 °C
GATCCGGTGCGGATC ((((((...))))))	-45.2 kcal/mol	57.5 °C
GATCCGGTGGCGGATC ((((((....))))))	-31.4 kcal/mol	56.5 °C

Sequence	folding enthalpy [1]	Tm [2]
GATCCGGTGTCGGATC ((((((....))))))	-37.2 kcal/mol	57.6 °C
GATCCGTAAACGGATC ((((((....))))))	-38.2 kcal/mol	60.3 °C
GATCCGTACCGGATC ((((((...))))))	-34.8 kcal/mol	58.9 °C
GATCCGTATCCGGATC ((((((....))))))	-39 kcal/mol	58.2 °C
GATCCGTATCGGATC ((((((...))))))	-30.3 kcal/mol	57.3 °C
GATCCGTCCCCGGATC ((((((....))))))	-32.1 kcal/mol	56.5 °C
GATCCGTCGTCGGATC ((((((....))))))	-36.3 kcal/mol	60.1 °C
GATCCGTGACGGATC ((((((...))))))	-38.3 kcal/mol	59.9 °C
GATCCGTGCCCGGATC ((((((....))))))	-50.9 kcal/mol	56.6 °C
GATCCGTGCGCGGATC ((((((....))))))	-48.4 kcal/mol	65 °C
GATCCGTGGCCGGATC ((((((....))))))	-39.1 kcal/mol	57.7 °C
GATCCGTTAACGGATC ((((((....))))))	-43.2 kcal/mol	64 °C
GATCCGTTACCGGATC ((((((....))))))	-34.6 kcal/mol	59.5 °C
GATCCGTTCCCGGATC ((((((....))))))	-43.4 kcal/mol	55.7 °C
GATCCGTTCGCGGATC ((((((....))))))	-50.4 kcal/mol	61.3 °C
GATCCGTTCTCGGATC ((((((....))))))	-42.2 kcal/mol	60.7 °C
GATCCTAAAAAGGATC ((((((....))))))	-27.9 kcal/mol	47.6 °C
GATCCTAAGTAGGATC ((((((....))))))	-39.5 kcal/mol	51.7 °C
GATCCTAATAAGGATC ((((((....))))))	-40.1 kcal/mol	50.8 °C
GATCCTACAAGGATC ((((((...))))))	-33.6 kcal/mol	54.5 °C
GATCCTACACAGGATC ((((((....))))))	-35.9 kcal/mol	51.6 °C
GATCCTACCAAGGATC ((((((....))))))	-38.1 kcal/mol	53.2 °C
GATCCTACCCAGGATC ((((((....))))))	-39.9 kcal/mol	51.2 °C
GATCCTACTAAGGATC ((((((....))))))	-35.1 kcal/mol	52.5 °C
